Experiment [1] deals with T1, Type-1 angiotensin II receptor A (Rattus norvegicus, UniProt P25095).
T1 sequence (P25095 whole entry): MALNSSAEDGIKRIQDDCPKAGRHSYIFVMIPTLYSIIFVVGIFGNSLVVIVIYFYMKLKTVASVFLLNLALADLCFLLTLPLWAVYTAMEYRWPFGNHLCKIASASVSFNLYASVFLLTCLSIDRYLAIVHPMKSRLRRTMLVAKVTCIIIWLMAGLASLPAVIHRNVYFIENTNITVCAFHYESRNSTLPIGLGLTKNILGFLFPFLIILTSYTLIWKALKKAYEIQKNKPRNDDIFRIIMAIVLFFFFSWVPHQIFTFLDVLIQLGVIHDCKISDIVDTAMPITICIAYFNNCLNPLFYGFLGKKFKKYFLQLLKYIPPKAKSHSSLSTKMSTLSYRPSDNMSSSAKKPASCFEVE
Put plainly: Displacement of [125I]Ang 2 from AT1 receptor in rat liver membranes. Type of experiment: cell membranes, Membrane. The method, boiled down: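 Rat liver membranes (5 mg original tissue) incubated with [125I]Ang II (0.03 nM) and varying test compound in 50 mM Tris–HCl pH 7.4, 100 mM NaCl, 10 mM MgCl2, 1 mM EDTA, 0.025% bacitracin, 0.2% BSA; 25 °C for 2 h. Filtered onto polyethylamine-soaked GF/B filters, gamma counting. Nonspecific binding with 1 µM Ang II; triplicate.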
(In general: Displacement assays read how much labelled ligand stays bound in the presence of the test substance.)

Experiment [2] in a line: Displacement of [125I]Ang 2 from AT2 receptor in pig uterus membranes. Type of experiment: cell membranes, Sus scrofa, Membrane. An outline of the steps:
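Porcine uterine myometrial membranes (10 mg original tissue), with 1 µM losartan to block AT1, incubated with [125I]Ang II (0.03 nM) and varying test compound in Tris–HCl pH 7.4 buffer with NaCl, MgCl2, EDTA, bacitracin and BSA; 25 °C, 1.5 h. Filtered, gamma counted. Nonspecific binding with 1 µM Ang II. Ki via Cheng–Prusoff (Kd 0.73 nM), one-site fit; triplicate.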

Experiment [3] relates to NG108-15. The experiment can be described thus: Induction of neurite outgrowth in NG108-15 cells at 1 nM after 3 days. Type of experiment: functional, cell-based. An outline of the steps:
(§1)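 NG108-15 neuroblastoma×glioma cells (AT2 only; DMEM, 10% FBS, HAT) plated at 3.6·10⁴ cells/35 mm dish, then treated daily for 3 days, alone or with PD 123,319 added 30 min beforehand. Examined by phase-contrast microscopy.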

Experiment [4] has as its system NG108-15. The experiment can be described thus: Induction of neurite outgrowth in NG108-15 cells at 0.1 uM after 3 days. Type of experiment: functional, cell-based. The method, boiled down: as §1

Results on 32 compounds are retold here after ChEMBL document CHEMBL1139832, “Selective angiotensin II AT(2) receptor agonists devoid of the imidazole ring system” (Bioorg Med Chem, 2007).

Calls of active or inactive are those of the source. No cut-off for these calls is given here.

Broadly, the Ki is the equilibrium dissociation constant of an inhibitor or competing ligand from its target. High values mean a looser hold on the target, low ones a stronger hold on the target. With `CCCCOC(=O)NS(=O)(=O)c1sc(CC(C)C)cc1-c1ccc(CN(Cc2cccnc2)C(C)=O)cc1`, the Ki in experiment [1] was more than 10000 nM; in experiment [2] it was 59 nM.

For the compound `CCCCOC(=O)NS(=O)(=O)c1sc(CC(C)C)cc1-c1ccc(CN(C(C)=O)c2ccc(C)cc2)cc1`, the Ki in experiment [1] is more than 10000 nM; in experiment [2], 60 nM.

As for `CCCCOC(=O)NS(=O)(=O)c1sc(CC(C)C)cc1-c1ccc(CC(=O)N(Cc2ccccc2)Cc2ccccc2)cc1`, the Ki in experiment [1] is more than 10000 nM; in experiment [2], 185 nM.

With `CCCCOC(=O)NS(=O)(=O)c1sc(CC(C)C)cc1-c1ccc(CC(=O)NC)cc1`, the values for the Ki in experiment [1] and in experiment [2] were more than 10000 nM and 80 nM, respectively.

In the case of `CCCCOC(=O)NS(=O)(=O)c1sc(CC(C)C)cc1-c1ccc(CN(Cc2cccnc2)C(=O)c2ccccc2)cc1`, the inhibition constant Ki in experiment [1] was more than 10000 nM; in experiment [2], 404 nM.

`CCCCOC(=O)NS(=O)(=O)c1sc(CC(C)C)cc1-c1ccc(CC(=O)N(c2ccccc2)c2ccccc2)cc1`: the inhibitory constant (Ki) in experiment [1] is more than 10000 nM; in experiment [2], 219 nM.

With `CCCCOC(=O)NS(=O)(=O)c1sc(CC(C)C)cc1-c1ccc(CN(C)C=O)cc1`, the Ki in experiment [1] is more than 10000 nM; in experiment [2] it was 3.1 nM.

Regarding `CCCCOC(=O)NS(=O)(=O)c1sc(CC(C)C)cc1-c1csc(CN(C)C(C)=O)c1`, the Ki in experiment [1] and in experiment [2] was more than 10000 nM in each case.

On to `CCCCOC(=O)NS(=O)(=O)c1sc(CC(C)C)cc1-c1ccc(CN(C)C(=O)CCCC)cc1`, for which the Ki is more than 10000 nM in experiment [1] and 12 nM in experiment [2].

`CCCCOC(=O)NS(=O)(=O)c1sc(CC(C)C)cc1-c1ccc(CN(C)C(=O)OCC)cc1`: the Ki in experiment [1] is more than 10000 nM; in experiment [2], 9.7 nM.

As to `CCCCOC(=O)NS(=O)(=O)c1sc(CC(C)C)cc1-c1ccc(CC(=O)N(CC)Cc2ccccc2)cc1`, the Ki in experiment [1] is more than 10000 nM; in experiment [2], 322 nM.

On to `CCCCOC(=O)NS(=O)(=O)c1sc(CC(C)C)cc1-c1ccc(CN(C)CC#N)cc1`, for which the Ki in experiment [1] and in experiment [2] was more than 10000 nM throughout.

`CCCCOC(=O)NS(=O)(=O)c1sc(CC(C)C)cc1-c1ccc(CNC(C)=O)cc1`: the values for the Ki in experiment [1] and in experiment [2] were more than 10000 nM and 5.8 nM, respectively.

Regarding `CCCCOC(=O)NS(=O)(=O)c1sc(CC(C)C)cc1-c1ccc(CN(C(=O)c2ccccc2)c2ccc(C)cc2)cc1`, the figures for the Ki in experiment [1] and in experiment [2] were more than 10000 nM and 46 nM, respectively.

For `CCCCOC(=O)NS(=O)(=O)c1sc(CC(C)C)cc1-c1ccc(CN(C)C(C)=O)cc1`, the Ki in experiment [1] is more than 10000 nM; in experiment [2], 8.8 nM. Moreover, in the experiment on NG108-15 [3], the result was Active.

In the case of `CCCCOC(=O)NS(=O)(=O)c1sc(CC(C)C)cc1-c1ccc(CN(Cc2ccccc2)C(=O)CCCC)cc1`, the Ki in experiment [1] was more than 10000 nM; in experiment [2], 84 nM.

With `CCCCOC(=O)NS(=O)(=O)c1sc(CC(C)C)cc1-c1ccc(CN(C)S(C)(=O)=O)cc1`, the Ki in experiment [1] was more than 10000 nM; in experiment [2] it was 32 nM.

Consider `CCCCOC(=O)NS(=O)(=O)c1sc(CC(C)C)cc1-c1ccc(CC(=O)NCc2ccccc2)cc1`, for which the Ki was more than 10000 nM in experiment [1] and 221 nM in experiment [2].

Consider `CCCCCCNC(=O)Cc1ccc(-c2cc(CC(C)C)sc2S(=O)(=O)NC(=O)OCCCC)cc1`, for which the values for the Ki in experiment [1] and in experiment [2] were more than 10000 nM and 158 nM, respectively.

For `CCCCOC(=O)NS(=O)(=O)c1sc(CC(C)C)cc1-c1ccc(CC(=O)N(C)C)cc1`, the Ki in experiment [1] is more than 10000 nM; in experiment [2], 7 nM. In the experiment on NG108-15 [4], the outcome was Active.

As to `CCCCOC(=O)NS(=O)(=O)c1sc(CC(C)C)cc1-c1ccc(CN(C)C(C)=O)o1`, the inhibitory constant (Ki) in experiment [1] is more than 10000 nM; in experiment [2], 9.1 nM. The result in the experiment with NG108-15 [3] was Active.

Consider `CCCCOC(=O)NS(=O)(=O)c1sc(CC(C)C)cc1-c1ccc(CC(=O)Nc2ccc(C)cc2)cc1`, for which the values for the Ki in experiment [1] and in experiment [2] were more than 10000 nM and 58 nM, respectively.

For `CCCCOC(=O)NS(=O)(=O)c1sc(CC(C)C)cc1-c1ccc(CC(=O)N2CCSC2)cc1`, the Ki was more than 10000 nM in experiment [1] and 133 nM in experiment [2].

For `CCCCOC(=O)NS(=O)(=O)c1sc(CC(C)C)cc1-c1ccc(CC(=O)N(C)CCCC)cc1`, the Ki in experiment [1] was more than 10000 nM; in experiment [2] it was 367 nM.

Turning to `CCCCOC(=O)NS(=O)(=O)c1sc(CC(C)C)cc1-c1ccc(CN(Cc2ccccc2)C(C)=O)cc1`, the Ki was more than 10000 nM in experiment [1] and 200 nM in experiment [2].

With `CCCCOC(=O)NS(=O)(=O)c1sc(CC(C)C)cc1-c1ccc(CN(CC)C(=O)c2cccs2)cc1`, the figures for the Ki in experiment [1] and in experiment [2] were more than 10000 nM and 138 nM, respectively.

Take `CCCCOC(=O)NS(=O)(=O)c1sc(CC(C)C)cc1-c1ccc(CN(C)OC)cc1`: the inhibition constant Ki in experiment [1] is more than 10000 nM; in experiment [2] it was 2.8 nM. Also, the result in the experiment with NG108-15 [3] was Active.

`CCCCOC(=O)NS(=O)(=O)c1sc(CC(C)C)cc1-c1ccc(CN(C)C(C)=O)cn1`: the Ki in experiment [1] and in experiment [2] was more than 10000 nM each time.

In the case of `CCCCOC(=O)NS(=O)(=O)c1sc(CC(C)C)cc1-c1ccc(CC(=O)N2CCOCC2)cc1`, the Ki in experiment [1] is more than 10000 nM; in experiment [2] it was 124 nM.

For the compound `CCCCOC(=O)NS(=O)(=O)c1sc(CC(C)C)cc1-c1ccc(CN(C)C)cc1`, the Ki in experiment [1] and in experiment [2] was more than 10000 nM each time.

Turning to `CCCCOC(=O)NS(=O)(=O)c1sc(CC(C)C)cc1-c1ccc(CN(CC)C(C)=O)cc1`, the Ki in experiment [1] is more than 10000 nM; in experiment [2], 126 nM.

Take `CCCCOC(=O)NS(=O)(=O)c1sc(CC(C)C)cc1-c1ccc(CC(N)=O)cc1`: the values for the Ki in experiment [1] and in experiment [2] were more than 10000 nM and 51 nM, respectively.
